In ChEMBL document CHEMBL1275331, “Discovery of a novel 5-HT(3) antagonist/5-HT(1A) agonist 3-amino-5,6,7,8-tetrahydro-2-{4-[4-(quinolin-2-yl)piperazin-1-yl]butyl}quinazolin-4(3H)-one (TZB-30878) as an orally bioavailable agent for irritable bowel syndrome” (J Med Chem, 2010):
Activity calls are given as the source filed them. The rule behind the calls is not given here.

Key:
[1] = Drug level in Sprague-Dawley rat blood at 3 mg/kg, po after 8 hrs by HPLC analysis; format: ADME, organism-based; parameters: dose 3 mg/kg, route oral; settings: whole blood, read-out: Drug uptake
Method in brief: (§1)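 Total compound concentration was measured in brain and blood at 2, 4 and 8 h after a single oral 3 mg/kg dose. Brain/blood ratio was also derived. Values are mean ± SD of three rats.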

[2] = molecular target: T1, 5-hydroxytryptamine receptor 1A (Homo sapiens, UniProt P08908); assay: Agonist activity at human cloned 5HT1A receptor expressed in CHO cells assessed as stimulation of [35S]GTPgammaS binding after 30 mins by liquid scintillation counting; format: functional, cell-based
T1 sequence (P08908 whole entry): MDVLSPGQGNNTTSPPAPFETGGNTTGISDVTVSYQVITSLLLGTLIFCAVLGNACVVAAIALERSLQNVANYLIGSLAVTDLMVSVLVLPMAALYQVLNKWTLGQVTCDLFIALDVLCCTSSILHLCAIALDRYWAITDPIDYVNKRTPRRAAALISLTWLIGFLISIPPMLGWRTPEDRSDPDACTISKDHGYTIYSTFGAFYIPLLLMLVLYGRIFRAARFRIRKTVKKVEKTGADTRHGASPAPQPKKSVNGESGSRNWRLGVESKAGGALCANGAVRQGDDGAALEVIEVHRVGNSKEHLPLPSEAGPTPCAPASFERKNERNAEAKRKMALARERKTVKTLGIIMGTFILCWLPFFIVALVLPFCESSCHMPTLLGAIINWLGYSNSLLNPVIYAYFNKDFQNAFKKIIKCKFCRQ
Method in brief: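 Membranes from CHO cells expressing human 5-HT1A were diluted in 20 mM HEPES/3 mM MgCl2/120 mM NaCl, pH 7.4. They were preincubated with 20 μM GDP and test drug for 20 min at 30 °C, then held on ice for 15 min. [35S]GTPγS (100 pM) was added for 30 min at 30 °C. Samples were filtered, washed with cold HEPES/MgCl2 buffer, and bound radioactivity counted; EC50 and Emax reported.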

[3] = molecular target: Sodium-dependent dopamine transporter (Homo sapiens, UniProt Q01959); assay: Displacement of [3H]BTCP from human recombinant DAT
Sodium-dependent dopamine transporter, sequence (Q01959 whole entry): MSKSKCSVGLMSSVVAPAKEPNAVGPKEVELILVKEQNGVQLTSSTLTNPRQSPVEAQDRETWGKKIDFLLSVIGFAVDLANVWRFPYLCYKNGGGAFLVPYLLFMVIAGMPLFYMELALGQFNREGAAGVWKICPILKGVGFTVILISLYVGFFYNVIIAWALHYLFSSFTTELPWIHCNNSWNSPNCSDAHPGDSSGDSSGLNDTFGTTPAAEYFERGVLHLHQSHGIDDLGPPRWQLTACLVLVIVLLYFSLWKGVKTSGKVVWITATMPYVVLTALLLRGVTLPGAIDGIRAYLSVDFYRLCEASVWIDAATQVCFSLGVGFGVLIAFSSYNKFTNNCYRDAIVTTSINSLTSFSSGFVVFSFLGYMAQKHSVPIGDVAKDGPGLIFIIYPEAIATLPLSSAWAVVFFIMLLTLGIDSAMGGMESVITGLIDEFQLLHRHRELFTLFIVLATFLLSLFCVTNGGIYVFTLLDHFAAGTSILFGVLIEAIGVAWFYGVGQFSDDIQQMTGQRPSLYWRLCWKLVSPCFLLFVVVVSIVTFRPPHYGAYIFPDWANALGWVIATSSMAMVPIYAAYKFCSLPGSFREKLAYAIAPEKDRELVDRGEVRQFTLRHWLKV

[4] = molecular target: Kappa-type opioid receptor (Cavia porcellus, UniProt P41144); assay: Displacement of [3H]U69593 from guinea pig cerebellum kappa opioid receptor; format: tissue-based
Kappa-type opioid receptor, sequence (P41144 whole entry): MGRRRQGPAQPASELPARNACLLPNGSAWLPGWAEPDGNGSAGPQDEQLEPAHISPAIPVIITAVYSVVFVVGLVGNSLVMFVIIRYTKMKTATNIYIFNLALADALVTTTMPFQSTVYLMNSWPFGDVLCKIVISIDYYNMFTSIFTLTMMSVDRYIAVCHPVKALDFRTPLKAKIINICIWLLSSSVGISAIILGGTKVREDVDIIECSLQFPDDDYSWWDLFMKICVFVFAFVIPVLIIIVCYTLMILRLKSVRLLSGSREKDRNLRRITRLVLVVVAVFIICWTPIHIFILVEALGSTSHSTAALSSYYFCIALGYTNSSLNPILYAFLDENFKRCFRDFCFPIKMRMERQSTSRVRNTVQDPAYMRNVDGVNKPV

[5] = molecular target: T2, 5-hydroxytryptamine receptor 3A (Homo sapiens, UniProt P46098); assay: Displacement of [3H]BRL-43694 from human recombinant 5HT3 receptor
T2 sequence (P46098 whole entry): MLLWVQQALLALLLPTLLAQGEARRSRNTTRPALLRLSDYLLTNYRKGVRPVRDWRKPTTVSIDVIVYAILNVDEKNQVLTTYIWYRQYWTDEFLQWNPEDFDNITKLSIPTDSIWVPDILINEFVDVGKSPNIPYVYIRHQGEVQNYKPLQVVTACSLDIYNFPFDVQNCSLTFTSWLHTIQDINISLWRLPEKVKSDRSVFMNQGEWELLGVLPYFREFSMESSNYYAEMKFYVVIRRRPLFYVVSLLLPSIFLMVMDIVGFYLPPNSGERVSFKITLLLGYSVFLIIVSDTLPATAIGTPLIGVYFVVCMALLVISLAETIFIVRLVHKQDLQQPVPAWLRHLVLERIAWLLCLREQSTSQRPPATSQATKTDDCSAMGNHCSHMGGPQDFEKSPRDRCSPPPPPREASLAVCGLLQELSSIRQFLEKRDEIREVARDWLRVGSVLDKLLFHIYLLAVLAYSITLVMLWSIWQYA

[6] = molecular target: Adrenergic receptor alpha-1 (Rattus norvegicus, UniProt P15823+P23944+P43140); assay: Displacement of [3H]prazosin from rat cerebral cortex alpha1 adrenergic receptor; format: tissue-based
[7] = molecular target: T1, 5-hydroxytryptamine receptor 1A; assay: Displacement of 8-hydroxy-[3H]DPAT from human recombinant 5HT1A receptor
Rattus norvegicus [8] = assay: Reduction in wrap restraint stress-induced defecation in WAY-100635-treated rat diarrhea-predominant irritable bowel syndrome model at 0.3 to 3 mg/kg, ip administered 20 mins following addition of 5HT1A receptor antagonist WAY-100635; format: functional, organism-based
Method in brief: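 Rats received saline (with diluted HCl) or WAY-100635 sc; 20 min later compound or vehicle ip. Five minutes after, lightly anesthetized rats were wrapped for 1 h and feces counted. n = 8 per group, mean (SD); Wilcoxon and nonparametric Dunnett's tests.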

Rattus norvegicus [9] = assay: Induction of 5HT1A receptor-mediated lower lip retraction behavior in rat at 10 mg/kg, iv after 30 mins; format: functional, organism-based; parameters: dose 10 mg/kg
Method in brief: (§2)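 Rats were conditioned to test procedures over 2 weeks and acclimated to the test cage for 1 h. Vehicle was saline containing diluted HCl. Lower lip retraction and flat body posture were scored on a 0–3 scale at 5, 10, 20 and 30 min after dosing.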

Rattus norvegicus [10] = assay: Reduction in wrap restraint stress-induced defecation in rat diarrhea-predominant irritable bowel syndrome model at 1 to 10 mg/kg, po administered 1 hr prior to induction of stress; format: functional, organism-based
Method in brief: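 Lightly anesthetized rats had upper bodies wrapped with adhesive tape, then returned to observation cages; feces counted 1 h after wrapping. Compound or vehicle given orally 1 h before restraint; unwrapped animals as normal group. n = 8 per group, mean (SD); Wilcoxon and nonparametric Dunnett's tests.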

Mu-type opioid receptor = Mu-type opioid receptor (Homo sapiens, UniProt P35372); assay: Displacement of [3H]DAMGO from human recombinant mu opioid receptor
Mu-type opioid receptor, sequence (P35372 whole entry): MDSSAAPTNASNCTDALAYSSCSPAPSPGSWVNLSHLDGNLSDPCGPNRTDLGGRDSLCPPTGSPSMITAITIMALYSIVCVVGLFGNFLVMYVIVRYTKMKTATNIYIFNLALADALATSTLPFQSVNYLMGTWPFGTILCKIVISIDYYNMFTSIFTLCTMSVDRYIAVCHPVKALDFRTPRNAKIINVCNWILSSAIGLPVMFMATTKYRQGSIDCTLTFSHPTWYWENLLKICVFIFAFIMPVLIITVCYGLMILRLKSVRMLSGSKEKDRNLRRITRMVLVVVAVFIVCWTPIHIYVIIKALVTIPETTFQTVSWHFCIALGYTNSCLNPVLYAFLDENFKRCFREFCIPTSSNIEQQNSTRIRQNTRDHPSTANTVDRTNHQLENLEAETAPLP

[11] = molecular target: T2, 5-hydroxytryptamine receptor 3A; assay: Binding affinity to human 5HT3 receptor
Method in brief: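 HEK-293 membranes expressing human 5-HT3 were incubated with 0.5 nmol/L [3H]BRL-43694 (final) for 60 min at 25 °C. Buffer: 50 mM Tris-HCl, 5 mM MgCl2, 1 mM EDTA, pH 7.5. Compound came from 270 μmol/L DMSO stock, diluted in buffer. Filtration was through GF/B presoaked in 0.5% polyethyleneimine, with two cold Tris washes. Run in duplicate or triplicate; percent inhibition calculated.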

[12] = molecular target: Muscarinic acetylcholine receptor M3 (Homo sapiens, UniProt P20309); assay: Displacement of [3H]4-DAMP from human recombinant muscarinic M3 receptor
Muscarinic acetylcholine receptor M3, sequence (P20309 whole entry): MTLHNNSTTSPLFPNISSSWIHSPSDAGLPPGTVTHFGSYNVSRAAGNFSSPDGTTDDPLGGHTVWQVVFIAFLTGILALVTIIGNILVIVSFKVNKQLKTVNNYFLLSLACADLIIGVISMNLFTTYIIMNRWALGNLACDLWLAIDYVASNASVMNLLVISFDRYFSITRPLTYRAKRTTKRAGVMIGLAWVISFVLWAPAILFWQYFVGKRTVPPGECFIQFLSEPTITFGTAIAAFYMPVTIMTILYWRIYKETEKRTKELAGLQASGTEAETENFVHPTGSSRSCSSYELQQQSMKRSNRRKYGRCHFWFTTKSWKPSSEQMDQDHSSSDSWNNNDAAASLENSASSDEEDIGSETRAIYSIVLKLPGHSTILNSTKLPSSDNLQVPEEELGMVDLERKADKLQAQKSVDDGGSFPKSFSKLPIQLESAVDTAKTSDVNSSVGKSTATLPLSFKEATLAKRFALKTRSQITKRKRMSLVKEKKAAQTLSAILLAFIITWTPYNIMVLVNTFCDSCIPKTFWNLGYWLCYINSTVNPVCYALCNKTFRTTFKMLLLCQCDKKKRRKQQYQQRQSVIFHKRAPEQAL

[13] = molecular target: T1, 5-hydroxytryptamine receptor 1A; assay: Binding affinity to human 5HT1A receptor
Method in brief: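 CHO-cell membranes with human 5-HT1A were incubated with 0.25 nmol/L [3H]8-OH-DPAT (final) for 60 min at 27 °C. Buffer: 50 mM Tris-HCl, 10 mM MgSO4, 0.5 mM EDTA, 0.1% ascorbic acid, pH 7.4. Compound came from 270 μmol/L DMSO stock, diluted in buffer. Filtration was through GF/C presoaked in 0.3% polyethyleneimine, with two cold Tris washes. Run in duplicate or triplicate; percent inhibition of binding calculated.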

[14] = Drug level in Sprague-Dawley rat brain at 3 mg/kg, po after 4 hrs by HPLC analysis; format: ADME, organism-based; parameters: dose 3 mg/kg, route oral; settings: read-out: Drug uptake; method in brief: as §1
Rattus norvegicus [15] = assay: Induction of 5HT1A receptor-mediated behavioral activity in rat assessed as appearance of flat body posture at 10 mg/kg, iv after 30 mins; format: functional, organism-based; parameters: dose 10 mg/kg; method in brief: as §2
D(2) dopamine receptor = D(2) dopamine receptor (Homo sapiens, UniProt P14416); assay: Inhibition of human dopamine D2 receptor
D(2) dopamine receptor, sequence (P14416 whole entry): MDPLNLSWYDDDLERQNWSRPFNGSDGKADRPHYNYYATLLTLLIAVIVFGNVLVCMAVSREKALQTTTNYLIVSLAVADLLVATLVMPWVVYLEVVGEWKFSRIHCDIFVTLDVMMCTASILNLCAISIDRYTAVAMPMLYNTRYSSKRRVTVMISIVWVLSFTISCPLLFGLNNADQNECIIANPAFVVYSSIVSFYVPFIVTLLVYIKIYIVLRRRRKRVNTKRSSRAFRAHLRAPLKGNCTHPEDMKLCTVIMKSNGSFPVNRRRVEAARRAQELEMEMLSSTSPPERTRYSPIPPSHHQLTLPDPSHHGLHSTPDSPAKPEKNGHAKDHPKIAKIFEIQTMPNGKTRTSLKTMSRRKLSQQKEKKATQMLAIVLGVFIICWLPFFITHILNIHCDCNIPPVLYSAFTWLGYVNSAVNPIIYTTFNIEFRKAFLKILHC

[16] = molecular target: 5-hydroxytryptamine receptor 4 (Cavia porcellus, UniProt O70528); assay: Inhibition of guinea pig 5HT4 receptor
5-hydroxytryptamine receptor 4, sequence (O70528 whole entry): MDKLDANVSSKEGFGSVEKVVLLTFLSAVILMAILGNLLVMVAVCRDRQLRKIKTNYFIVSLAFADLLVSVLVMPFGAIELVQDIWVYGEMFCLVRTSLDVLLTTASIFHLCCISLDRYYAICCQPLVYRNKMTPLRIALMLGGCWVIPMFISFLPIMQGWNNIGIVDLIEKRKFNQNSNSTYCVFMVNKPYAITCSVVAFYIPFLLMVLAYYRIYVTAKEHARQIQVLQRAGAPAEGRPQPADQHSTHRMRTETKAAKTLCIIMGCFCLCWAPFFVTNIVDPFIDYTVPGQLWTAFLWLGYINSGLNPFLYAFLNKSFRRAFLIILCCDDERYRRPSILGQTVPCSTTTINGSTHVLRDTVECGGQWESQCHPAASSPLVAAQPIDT

concentration at 8 h [1]: 9.97 nM
EC50 [2]: 22.3 nM
IC50 [3]: > 1000 nM
IC50 [4]: > 1000 nM
IC50 [5]: > 8.93 nM
IC50 [6]: 1 ×10⁻⁶ mol/L
IC50 [7]: > 1.36 nM
IC50 (Mu-type opioid receptor): > 1000 nM
Ki [11]: 4.72 nM
IC50 [12]: > 1000 nM
Ki [13]: 0.701 nM
concentration at 4 h [14]: 70.2 nM
IC50 (D(2) dopamine receptor): > 100 nM
IC50 [16]: > 1000 nM
Compound: Nn1c(CCCCN2CCN(c3ccc4ccccc4n3)CC2)nc2c(c1=O)CCCC2
inhibition (Rattus norvegicus [8]): inactive
Activity (Rattus norvegicus [9]): Active
inhibition (Rattus norvegicus [10]): Active
Activity (Rattus norvegicus [15]): Active
